For one data set, the system named is HCT-8. Kind of data set: Antiproliferative activity against human HCT8 cells after 72 hrs by MTT assay. The note with it: HCT-8, 72 h. Type of data set: functional, cell-based. The essentials: (§1)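 Cells were cultured overnight in RPMI 1640 + 10% FBS, then treated in triplicate with vehicle or compound across the indicated concentrations for 72 h. MTT was added for the final 4 h, formazan was dissolved in DMSO, and absorbance was read at 570 nm. Inhibition rate = (1 − OD treated/OD control) × 100%, and the IC50 was derived from it.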

A short description of data set [1]: Aqueous solubility of the compound in PBS buffer at pH 5 by HPLC analysis. Type of data set: physicochemical.
Data set [2] deals with HCT-116. Kind of data set: Antiproliferative activity against human HCT116 cells after 72 hrs by MTT assay. Type of data set: functional, cell-based. The note with it: HCT-116, 72 h.
The test system of data set [3] is HCT-116. Description: Antiproliferative activity against human HCT116 cells at 10 uM after 72 hrs by MTT assay. Type of data set: functional, cell-based. A general note: Tetrazolium dyes change colour on reduction, which living cells bring about.
Another data set has as its system HT-29. Description: Antiproliferative activity against human HT-29 cells after 72 hrs by MTT assay. It counts as functional, cell-based. The note with it: HT-29, 72 h. The essentials: as §1
A short description of data set [4]: Cytotoxicity against human CCD-841 cells assessed as reduction in cell viability after 72 hrs by MTT assay. Type of data set: cell-based. The note with it: CCD-841, 72 h. Summed up:
as §1

In data set [5] the test system is HCT-116. Description: Induction of intracellular ROS generation in human HCT116 cells at 10 uM after 3 hrs by DCFH-DA-dye based fluorescence microscopy. Type of data set: functional, cell-based. The essentials:
(§2)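 Cells were treated in triplicate with 10 µM compound or with vehicle DMSO (0.1%, v/v) for 3 h. Intracellular ROS was detected with a fluorescent probe, the legend citing DCFH-DA and the methods citing dihydroethidium (300/610 nm). Signals were read on a fluorescence microplate reader and imaged by fluorescence microscopy.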

Data set [6] in a line: Induction of intracellular ROS generation in human CCD-841 cells at 10 uM after 3 hrs by DCFH-DA-dye based fluorescence microscopy. It counts as cell-based. The essentials:
as §2

Data set [7] has as its system HCT-116. Description: Antitumor activity against human HCT116 cells xenografted in BALB/c nude mouse assessed as reduction in tumor weight at 5 mg/kg, ip administered daily for 21 days. It counts as functional. More on the design: scale not given: the % may be the effect or the level left. Summed up:
(§3)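 Male BALB/c nude mice, 3–5 weeks old, received 1×10^7 HCT-116 cells subcutaneously. Once tumors reached about 75 mm³, mice were randomized to groups of 8 and given 5 mg/kg intraperitoneally once daily for 21 days. Body weight was followed over time. At sacrifice, tumors were weighed, and inhibition (%) = (Wcontrol − Wtreated)/Wcontrol × 100. Data are mean ± SD.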
(In xenograft studies the graft and the host belong to different species.)

In data set [8] the test system is Mus musculus. Kind of data set: Toxicity in nude BALB/c mouse xenografted with human HCT116 cells assessed as effect on liver size at 5 mg/kg, ip administered daily for 21 days. Type of data set: organism-based. The note with it: in vivo, 504 h. Summed up:
(§4)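 HCT-116 xenografts (1×10^7 cells s.c.) were grown in male BALB/c nude mice, 3–5 weeks old, to about 75 mm³. Mice (n = 8 per group) then received 5 mg/kg i.p. daily for 21 days. Liver, kidney, lung and heart were examined for size and morphology against vehicle-treated controls.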

Data set [9] has as its system Mus musculus. Description: Toxicity in nude BALB/c mouse xenografted with human HCT116 cells assessed as effect on liver morphology at 5 mg/kg, ip administered daily for 21 days. Type of data set: organism-based. The note with it: in vivo, 504 h. Summed up:
as §4

Data set [10] deals with Mus musculus. Kind of data set: Toxicity in nude BALB/c mouse xenografted with human HCT116 cells assessed as effect on kidney size at 5 mg/kg, ip administered daily for 21 days. Type of data set: organism-based. The note with it: in vivo, 504 h. Summed up:
as §4

The subject of data set [11] is Mus musculus. Kind of data set: Toxicity in nude BALB/c mouse xenografted with human HCT116 cells assessed as effect on kidney morphology at 5 mg/kg, ip administered daily for 21 days. Type of data set: organism-based. The note with it: in vivo, 504 h. Summed up: as §4
In data set [12] the test system is Mus musculus. Description: Toxicity in nude BALB/c mouse xenografted with human HCT116 cells assessed as effect on lung size at 5 mg/kg, ip administered daily for 21 days. Type of data set: organism-based. The note with it: in vivo, 504 h. The essentials: as §4
Data set [13] concerns Mus musculus. Kind of data set: Toxicity in nude BALB/c mouse xenografted with human HCT116 cells assessed as effect on lung morphology at 5 mg/kg, ip administered daily for 21 days. Type of data set: organism-based. The note with it: in vivo, 504 h. Summed up: as §4
The subject of data set [14] is Mus musculus. Description: Toxicity in nude BALB/c mouse xenografted with human HCT116 cells assessed as effect on heart size at 5 mg/kg, ip administered daily for 21 days. It counts as organism-based. The note with it: in vivo, 504 h. The essentials:
as §4

In data set [15] the test system is Mus musculus. Kind of data set: Toxicity in nude BALB/c mouse xenografted with human HCT116 cells assessed as effect on heart morphology at 5 mg/kg, ip administered daily for 21 days. It counts as organism-based. The note with it: in vivo, 504 h. Summed up:
as §4

Data set [16] relates to Mus musculus. Kind of data set: Toxicity in nude BALB/c mouse xenografted with human HCT116 cells assessed as reduction in body weight at 5 mg/kg, ip administered daily for 21 days. The note with it: in vivo, 504 h. Type of data set: organism-based. Summed up:
as §3

Data set [17] in a line: Aqueous solubility of the compound in pure water by HPLC analysis. Type of data set: physicochemical. The essentials:
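Solubility was measured in pure water by HPLC on a C18 column using acetonitrile–water 60/40 (v/v) at 1.0 mL/min, with detection at 254 nm, in triplicate.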

The subject of the next data set is A549. Description: Antiproliferative activity against human A549 cells at 10 uM after 72 hrs by MTT assay. It counts as functional, cell-based.
The test system of the next data set is K562. Description: Antiproliferative activity against human K562 cells at 10 uM after 72 hrs by MTT assay. Type of data set: functional, cell-based.

pIC50: −log10 of the molar value. In brackets after ≈: the same amount, converted by molar mass. Activity calls are given as the source filed them. The rule behind the calls is not given here.

With `O=C(/C=C/c1ccc2ccccc2n1)N1CCC=C(Cl)C1=O`, the pIC50 with HCT-8 was 5.75; in the data set on HCT-116 [2], 6.33; with HT-29, 6.04; in data set [4] it was 4.29. In data set [1], this compound returned a solubility of 1990 µg/mL (≈ 6370 µM). The result with HCT-116 [3] and in the data set with HCT-116 [5] was Active. The Activity result in data set [6] is given as “Non-Toxic”; in the data set with HCT-116 [7], 52%; in the data set with Mus musculus [8] it was “Non-Toxic”; with Mus musculus [9], “Non-Toxic”; in the data set with Mus musculus [10] it was “Non-Toxic”; in the data set on Mus musculus [11], “Non-Toxic”. Further, the Activity result in the data set on Mus musculus [12], in the data set on Mus musculus [13], with Mus musculus [14], in the data set on Mus musculus [15] and in the data set with Mus musculus [16] was “Non-Toxic” in each case.

For `COc1cc(/C=C/C(=O)N2CCC=CC2=O)cc(OC)c1OC` [PIPLARTINE], the concentration in solution in data set [17] (solubility) was 1.63 µg/mL (≈ 5.14 µM). The outcome in the data set on HCT-116 [3], in the data set on A549 and in the data set on K562 was Active. Besides, the Activity with HCT-116 [7] stood at 53%.

As to `Cc1cnc(/C=C/C(=O)N2CCC=CC2=O)cn1`, in data set [17], the concentration in solution (solubility) was 47.9 µg/mL (≈ 197 µM). In the data set with HCT-116 [2], the pIC50 was 5.10. In addition, the result in the data set on HCT-116 [3], in the data set with A549 and in the data set on K562 was Active.

Compound `O=C1C=CCCN1C(=O)/C=C/c1ccc2ccccc2n1` registered a solubility in [17] of 2.41 µg/mL (≈ 8.66 µM). Besides, in the data set with HCT-116 [2], the pIC50 was 6.03. Also, the outcome with HCT-116 [3], with A549 and in the data set on K562 was Active.

Consider `Cc1nccnc1/C=C/C(=O)N1CCC=CC1=O`, for which the solubility in [17] worked out at 48.2 µg/mL (≈ 198 µM). Besides, the negative logarithm of the IC50 (pIC50) with HCT-116 [2] is 5.05. Besides, the outcome with HCT-116 [3], in the data set with A549 and with K562 was Active.

In the case of `O=C1C=CCCN1C(=O)/C=C/c1cccnc1`, the solubility in [17] amounted to 45.3 µg/mL (≈ 198 µM).

Turning to `O=C1C=CCCN1C(=O)/C=C/c1cnc2ccccc2c1`, the solubility in data set [17] turned out to be 1.95 µg/mL (≈ 7.01 µM). The compound also had a pIC50 in the data set with HCT-116 [2] of 5.09. Moreover, the result in the data set with HCT-116 [3], with A549 and in the data set with K562 was Active.

Turning to `O=C1C=CCCN1C(=O)/C=C/c1cnccn1`, the solubility in [17] is 59.8 µg/mL (≈ 261 µM). In the data set with HCT-116 [2], this compound had a pIC50 of 5.50. Moreover, the outcome in the data set on HCT-116 [3], in the data set with A549 and in the data set with K562 was Active.

In data set [17], `O=C1C=CCCN1C(=O)/C=C/c1ccncc1` showed a solubility of 46.2 µg/mL (≈ 202 µM). The compound further showed a pIC50 in the data set on HCT-116 [2] of 5.15. The result in the data set on HCT-116 [3], in the data set on A549 and with K562 was Active.

In [17], `O=C1C=CCCN1C(=O)/C=C/c1ccccn1` displayed a solubility of 40.4 µg/mL (≈ 177 µM).

As a reminder, the pIC50 is the negative decadic logarithm of the IC50, by convention in mol/L. What is called solubility is the dissolved amount per volume that the medium holds.

These data come from ChEMBL document CHEMBL4190248, “Synthesis and evaluation of N-heteroaromatic ring-based analogs of piperlongumine as potent anticancer agents” (Eur J Med Chem, 2017).
